# Reference: ChEMBL document CHEMBL1157379, “Transcriptional response of Candida parapsilosis following exposure to farnesol” (2007)
# Active and inactive are the calls of the source. The rule behind the calls is not given here.
# Tests used:
# [1] = tested on: Candida parapsilosis; experiment: Increase in ADH7 gene expression in Candida parapsilosis CLIB214 by RT-PCR; format: functional, organism-based
# In short: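 RNA came from YPD cultures at 30°C given farnesol or methanol at 4 h (A600 0.8), harvested after 2 h. RT-PCR: 95°C hot start for 1.5 min, then 26 cycles (95°C 40 s, 55°C 2 min, 72°C 3 min), then a 5-min final extension at 72°C. Each gene's signal normalised to ACT1.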
# [2] = tested on: Candida parapsilosis; experiment: Antifungal activity against Candida parapsilosis CLIB214 assessed as growth inhibition at 50 uM added after 4 hrs of bacterial growth measured after 2 hrs; format: functional; details: Lodderomyces parapsilosis
# In short: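 Overnight YPD culture at 30°C diluted to A600 0.2 in YPD. Farnesol added to 50 μM final at 2, 4, 6 or 8 h of growth (A600 about 0.8 at 4 h, 2.3 at 6 h, 6 at 8 h). Growth compared with methanol controls by A600 or cell counts.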
# [3] = tested on: Candida parapsilosis; experiment: Increase in KRE30 gene expression in Candida parapsilosis CLIB214 at 50 uM after 2 hrs by microarray based transcriptional profiling relative to control; format: functional
# In short: (§1)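 Strain grown overnight in YPD at 30°C, diluted to A600 0.2 in YPD at 30°C; farnesol (40 mM methanol stock) added at 4 h (A600 0.8), final 50 μM; methanol-only control. Cells collected 2 h later for RNA. Labelled cDNA from 25 μg total RNA (Cy3/Cy5-dCTP) hybridized to 68-mer oligo arrays at 42°C ~16 h; six individual comparisons analysed statistically.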
# [4] = tested on: Candida parapsilosis; experiment: Decrease in CGD gene ortholog accession number orf19.3051 expression in Candida parapsilosis CLIB214 at 50 uM after 2 hrs by microarray based transcriptional profiling relative to control; format: functional
# In short: (§2)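 Cells in YPD at 30°C treated with 50 μM farnesol at 4 h, with a methanol control. RNA harvested 2 h later and kept only if 28S/18S ratio was 1.6–2.2 with no degradation. 25 μg total RNA oligo-dT primed and labeled with Cy3/Cy5-dCTP. Labeled cDNA hybridized about 16 h at 42°C to duplicate-spotted 68-mer oligo arrays. Six individual comparisons analyzed statistically.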
# [5] = tested on: Candida parapsilosis; experiment: Increase in CGD gene ortholog accession number orf19.7270 expression in Candida parapsilosis CLIB214 at 50 uM after 2 hrs by microarray based transcriptional profiling relative to control; format: functional
# In short: (§3)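 Strain CLIB214 grown overnight in YPD at 30°C, diluted to A600 0.2 in fresh YPD at 30°C. After 4 h (A600 0.8), farnesol (40 mM methanol stock) added to 50 μM final, or an equal methanol volume as control; cells harvested 2 h later. RNA was accepted only with a 28S/18S ratio of 1.6–2.2. Cy3/Cy5-dCTP-labelled cDNA was made from 25 μg total RNA. Hybridisation was to duplicate-spotted 68-mer oligo arrays (3,849 genes) at 42°C for about 16 h. Six individual comparisons.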
# [6] = tested on: Candida parapsilosis; experiment: Decrease in CGD gene ortholog accession number orf19.4210 expression in Candida parapsilosis CLIB214 at 50 uM after 2 hrs by microarray based transcriptional profiling relative to control; format: functional; in short: as §2
# [7] = tested on: Candida parapsilosis; experiment: Decrease in RLM1 gene expression in Candida parapsilosis CLIB214 at 50 uM after 2 hrs by microarray based transcriptional profiling relative to control; format: functional; in short: as §3
# [8] = tested on: Candida parapsilosis; experiment: Decrease in CGD gene ortholog accession number orf19.2517 expression in Candida parapsilosis CLIB214 at 50 uM after 2 hrs by microarray based transcriptional profiling relative to control; format: functional; in short: as §2
# [9] = tested on: Candida parapsilosis; experiment: Decrease in GenBank accession number XP_457879.1 expression in Candida parapsilosis CLIB214 at 50 uM after 2 hrs by microarray based transcriptional profiling relative to control; format: functional; in short: as §3
# [10] = tested on: Candida parapsilosis; experiment: Increase in PLB3 gene expression in Candida parapsilosis CLIB214 at 50 uM after 2 hrs by microarray based transcriptional profiling relative to control; format: functional; in short: as §1
# [11] = tested on: Candida parapsilosis; experiment: Decrease in CGD gene ortholog accession number orf19.6687 expression in Candida parapsilosis CLIB214 at 50 uM after 2 hrs by microarray based transcriptional profiling relative to control; format: functional; in short: as §3
# [12] = tested on: Candida parapsilosis; experiment: Antifungal activity against Candida parapsilosis CLIB214 assessed as growth inhibition in presence of 10% fetal calf serum at 30 degC; format: functional, organism-based
# In short: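 YPD cultures started at A600 0.2, supplemented with 10% (vol/vol) fetal calf serum, and grown at 30°C or 37°C. Farnesol added with the serum. Growth monitored by A600 or cell counting.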
# [13] = tested on: Candida parapsilosis; experiment: Decrease in CGD gene ortholog accession number orf19.5156 expression in Candida parapsilosis CLIB214 at 50 uM after 2 hrs by microarray based transcriptional profiling relative to control; format: functional; in short: as §2
# [14] = tested on: Candida parapsilosis; experiment: Increase in REG1 gene expression in Candida parapsilosis CLIB214 at 50 uM after 2 hrs by microarray based transcriptional profiling relative to control; format: functional; in short: as §1
# [15] = tested on: Candida parapsilosis; experiment: Decrease in CGD gene ortholog accession number orf19.5877 expression in Candida parapsilosis CLIB214 at 50 uM after 2 hrs by microarray based transcriptional profiling relative to control; format: functional; in short: as §2
# [16] = tested on: Candida parapsilosis; experiment: Decrease in AMO2 gene expression in Candida parapsilosis CLIB214 at 50 uM after 2 hrs by microarray based transcriptional profiling relative to control; format: functional; in short: as §2
# [17] = tested on: Candida parapsilosis; experiment: Decrease in CGD gene ortholog accession number orf19.2697 expression in Candida parapsilosis CLIB214 at 50 uM after 2 hrs by microarray based transcriptional profiling relative to control; format: functional; in short: as §2
# [18] = tested on: Candida parapsilosis; experiment: Increase in CGD gene ortholog accession number orf19.6539 expression in Candida parapsilosis CLIB214 at 50 uM after 2 hrs by microarray based transcriptional profiling relative to control; format: functional; in short: as §3
# [19] = tested on: Candida parapsilosis; experiment: Increase in ENA2 gene expression in Candida parapsilosis CLIB214 at 50 uM after 2 hrs by microarray based transcriptional profiling relative to control; format: functional; in short: as §1
# [20] = tested on: Candida parapsilosis; experiment: Decrease in CGD gene ortholog accession number orf19.719 expression in Candida parapsilosis CLIB214 at 50 uM after 2 hrs by microarray based transcriptional profiling relative to control; format: functional; in short: as §3
# [21] = tested on: Candida parapsilosis; experiment: Increase in CGD gene ortholog accession number orf19.3349 expression in Candida parapsilosis CLIB214 at 50 uM after 2 hrs by microarray based transcriptional profiling relative to control; format: functional; in short: as §3
# [22] = tested on: Candida parapsilosis; experiment: Decrease in CGD gene ortholog accession number orf19.4449 expression in Candida parapsilosis CLIB214 at 50 uM after 2 hrs by microarray based transcriptional profiling relative to control; format: functional; in short: as §2
# [23] = tested on: Candida parapsilosis; experiment: Increase in CGD gene ortholog accession number orf19.6080 expression in Candida parapsilosis CLIB214 at 50 uM after 2 hrs by microarray based transcriptional profiling relative to control; format: functional; in short: as §3
# [24] = tested on: Candida parapsilosis; experiment: Decrease in CGD gene ortholog accession number orf19.5683 expression in Candida parapsilosis CLIB214 at 50 uM after 2 hrs by microarray based transcriptional profiling relative to control; format: functional; in short: as §2
# [25] = tested on: Candida parapsilosis; experiment: Increase in PDB1 gene expression in Candida parapsilosis CLIB214 at 50 uM after 2 hrs by microarray based transcriptional profiling relative to control; format: functional; in short: as §1
compound,measurement,setting,value
CC(C)=CCC/C(C)=C/CC/C(C)=C/CO [FARNESOL],Activity,[1],Active
same,inhibition at 50 µM,[2],88.5%
same,fold change (FC),[3],2.24
same,fold change (FC),[4],1.67
same,fold change (FC),[5],1.67
same,fold change (FC),[6],1.79
same,fold change (FC),[7],1.6
same,fold change (FC),[8],1.69
same,fold change (FC),[9],1.71
same,fold change (FC),[10],1.66
same,fold change (FC),[11],2.26
same,Activity,[12],inactive
same,fold change (FC),[13],2.02
same,fold change (FC),[14],1.56
same,fold change (FC),[15],3.22
same,fold change (FC),[16],1.56
same,fold change (FC),[17],1.81
same,fold change (FC),[18],1.5
same,fold change (FC),[19],1.77
same,fold change (FC),[20],1.65
same,fold change (FC),[21],1.78
same,fold change (FC),[22],1.59
same,fold change (FC),[23],1.52
same,fold change (FC),[24],1.51
same,fold change (FC),[25],1.7
